# Assay results as given in ChEMBL document CHEMBL4428062, “Human Toll-like Receptor (TLR) 8-Specific Agonistic Activity in Substituted Pyrimidine-2,4-diamines” (J Med Chem, 2016).
# Activity calls are given as the source filed them. No cut-off for these calls is given here.
# Key:
# [1] = biological target: Toll-like receptor 5 (Homo sapiens) (UniProt O60602); experiment: Agonist activity at human TLR5 expressed in HEK293 cells assessed as induction of NF-kappaB activity by secreted alkaline phosphatase reporter gene assay; format: cell-based
# Chain of Toll-like receptor 5 (Homo sapiens) (O60602 whole entry): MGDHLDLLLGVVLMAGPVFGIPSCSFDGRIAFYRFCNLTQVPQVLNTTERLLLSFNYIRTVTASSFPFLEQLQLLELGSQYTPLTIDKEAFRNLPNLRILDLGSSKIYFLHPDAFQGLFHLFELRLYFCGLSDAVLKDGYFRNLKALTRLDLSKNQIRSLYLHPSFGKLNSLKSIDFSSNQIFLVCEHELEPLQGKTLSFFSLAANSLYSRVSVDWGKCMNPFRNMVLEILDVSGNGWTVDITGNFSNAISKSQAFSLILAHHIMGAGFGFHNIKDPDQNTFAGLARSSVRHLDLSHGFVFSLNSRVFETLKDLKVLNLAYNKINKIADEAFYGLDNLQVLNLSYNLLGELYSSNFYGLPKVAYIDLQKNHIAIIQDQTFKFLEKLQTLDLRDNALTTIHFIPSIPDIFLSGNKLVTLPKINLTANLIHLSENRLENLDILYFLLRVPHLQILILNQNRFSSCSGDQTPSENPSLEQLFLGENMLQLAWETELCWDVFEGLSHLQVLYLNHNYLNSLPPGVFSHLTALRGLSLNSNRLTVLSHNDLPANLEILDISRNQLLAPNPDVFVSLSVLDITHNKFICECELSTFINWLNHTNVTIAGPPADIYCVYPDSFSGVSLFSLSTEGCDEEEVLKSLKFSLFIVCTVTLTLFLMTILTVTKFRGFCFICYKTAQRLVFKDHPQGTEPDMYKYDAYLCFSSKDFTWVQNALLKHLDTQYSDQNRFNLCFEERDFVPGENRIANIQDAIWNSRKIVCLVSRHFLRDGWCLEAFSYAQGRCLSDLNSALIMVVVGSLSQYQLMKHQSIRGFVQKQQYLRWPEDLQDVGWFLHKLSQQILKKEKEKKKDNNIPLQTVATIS
# Method in brief: (§1)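 HEK293 reporter lines stably co-transfected with the respective human TLR and an NF-κB/AP-1-driven secreted alkaline phosphatase gene, kept in selection medium. About 10^5 cells/ml were incubated with graded concentrations of stimuli. Supernatant sAP was read spectrophotometrically at 620 nm using a chromogenic substrate in detection medium. EC50 was taken as the arithmetic mean of quadruplicate samples.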
# [2] = biological target: T1, Toll-like receptor 9 (Homo sapiens) (UniProt Q9NR96); experiment: Agonist activity at human TLR9 expressed in HEK293 cells assessed as induction of NF-kappaB activity by secreted alkaline phosphatase reporter gene assay; format: cell-based; method in brief: as §1
# T1 sequence (whole entry): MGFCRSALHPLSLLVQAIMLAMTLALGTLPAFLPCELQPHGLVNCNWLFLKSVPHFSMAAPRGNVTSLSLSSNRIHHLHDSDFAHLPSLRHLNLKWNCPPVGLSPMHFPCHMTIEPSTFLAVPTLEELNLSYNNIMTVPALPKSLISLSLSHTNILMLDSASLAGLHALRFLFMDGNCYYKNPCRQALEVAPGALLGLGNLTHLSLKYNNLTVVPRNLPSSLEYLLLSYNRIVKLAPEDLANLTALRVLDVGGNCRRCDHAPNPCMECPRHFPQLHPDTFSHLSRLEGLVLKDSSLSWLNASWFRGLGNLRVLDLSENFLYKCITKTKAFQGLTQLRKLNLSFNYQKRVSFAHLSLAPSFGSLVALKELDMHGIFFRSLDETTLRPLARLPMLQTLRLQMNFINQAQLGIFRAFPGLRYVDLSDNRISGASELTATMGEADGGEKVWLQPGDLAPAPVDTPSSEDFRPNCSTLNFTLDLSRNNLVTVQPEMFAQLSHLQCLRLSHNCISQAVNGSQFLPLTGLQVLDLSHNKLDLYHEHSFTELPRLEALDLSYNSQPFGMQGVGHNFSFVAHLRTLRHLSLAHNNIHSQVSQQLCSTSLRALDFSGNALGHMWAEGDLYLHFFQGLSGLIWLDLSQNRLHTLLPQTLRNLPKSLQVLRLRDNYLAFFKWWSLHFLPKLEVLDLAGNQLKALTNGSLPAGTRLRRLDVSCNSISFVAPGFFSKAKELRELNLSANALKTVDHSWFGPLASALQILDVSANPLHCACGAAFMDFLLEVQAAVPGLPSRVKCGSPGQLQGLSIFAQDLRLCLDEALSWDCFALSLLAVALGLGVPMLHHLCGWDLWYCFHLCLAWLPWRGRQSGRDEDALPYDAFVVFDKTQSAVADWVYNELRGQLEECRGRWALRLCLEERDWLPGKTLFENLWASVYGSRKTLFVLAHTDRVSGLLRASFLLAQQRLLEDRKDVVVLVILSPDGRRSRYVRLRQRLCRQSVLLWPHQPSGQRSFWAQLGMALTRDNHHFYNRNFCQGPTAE
# [3] = biological target: T2, Toll-like receptor 8 (Homo sapiens) (UniProt Q9NR97); experiment: Agonist activity at TLR8 in human PBMC assessed as Th1-biased stimulatory activity measured as IL-12 release after 16 hrs by immunoassay
# T2 sequence (whole entry): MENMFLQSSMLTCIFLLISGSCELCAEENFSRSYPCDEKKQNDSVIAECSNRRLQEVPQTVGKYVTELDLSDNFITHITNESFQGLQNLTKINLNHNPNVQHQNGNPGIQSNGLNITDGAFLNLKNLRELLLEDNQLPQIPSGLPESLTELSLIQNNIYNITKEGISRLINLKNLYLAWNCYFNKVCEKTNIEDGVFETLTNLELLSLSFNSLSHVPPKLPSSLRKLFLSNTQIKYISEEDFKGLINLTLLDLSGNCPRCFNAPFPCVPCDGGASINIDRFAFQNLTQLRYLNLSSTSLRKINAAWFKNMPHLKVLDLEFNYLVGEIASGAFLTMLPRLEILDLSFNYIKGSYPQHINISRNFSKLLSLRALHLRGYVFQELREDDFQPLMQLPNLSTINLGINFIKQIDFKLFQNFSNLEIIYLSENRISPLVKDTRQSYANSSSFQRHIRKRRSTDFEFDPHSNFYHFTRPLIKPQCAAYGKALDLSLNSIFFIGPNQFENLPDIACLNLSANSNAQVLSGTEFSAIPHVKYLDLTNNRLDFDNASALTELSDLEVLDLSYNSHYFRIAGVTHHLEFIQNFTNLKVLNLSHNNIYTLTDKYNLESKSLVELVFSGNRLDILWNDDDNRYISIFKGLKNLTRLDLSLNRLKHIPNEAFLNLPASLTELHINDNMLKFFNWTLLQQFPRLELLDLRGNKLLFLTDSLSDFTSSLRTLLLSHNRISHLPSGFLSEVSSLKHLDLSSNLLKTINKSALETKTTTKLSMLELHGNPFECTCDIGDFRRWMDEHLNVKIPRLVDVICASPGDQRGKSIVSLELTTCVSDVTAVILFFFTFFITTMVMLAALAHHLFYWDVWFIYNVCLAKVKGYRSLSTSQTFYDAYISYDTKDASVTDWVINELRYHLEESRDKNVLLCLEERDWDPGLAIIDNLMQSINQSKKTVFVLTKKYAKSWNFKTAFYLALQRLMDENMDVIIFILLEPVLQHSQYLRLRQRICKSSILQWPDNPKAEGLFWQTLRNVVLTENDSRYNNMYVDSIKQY
# Method in brief: (§2)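 Freshly isolated human PBMC from venipuncture blood (informed consent), 10^5 cells/well, stimulated 16 h with graded concentrations of compound. Supernatants collected by centrifugation and cytokines quantified in duplicate with a multiplexed cytokine/chemokine magnetic bead array.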
# [4] = biological target: T2, Toll-like receptor 8 (Homo sapiens); experiment: Agonist activity at TLR8 in human PBMC assessed as Th1-biased stimulatory activity measured as IFNgamma release after 16 hrs by immunoassay; method in brief: as §2
Structure (SMILES),Activity [1],Activity [2],Activity [3],Activity [4]
CCCCNc1nc(N)nc(C)c1I,inactive,inactive,Active,Active
CCCCCn1c(N)nc2c(C)cccc21,inactive,inactive,–,–
CCCCNc1nc(N)nc(C)c1CCCCN,inactive,inactive,Active,Active
CCCCNc1nc(N)nc(-c2ccccc2)c1CCCCN,inactive,inactive,inactive,inactive
CCCCNc1cc(-c2ccccc2)nc(N)n1,inactive,inactive,inactive,inactive
